Tests used:
Staphylococcus aureus [1] = test: Antibacterial activity against methicillin-resistant Staphylococcus aureus ATCC 43300 by macrodilution method; type: functional
In short: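 Broth macrodilution MIC in Mueller-Hinton broth per CLSI. Inoculum 1 × 10^5 to 5 × 10^5 CFU/ml. Ten twofold drug dilutions, 18 h at 37°C without shaking. MIC is the lowest concentration with no visible growth. Triplicate.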

[2] = AUC (0 to 24 hrs) in cage fluid of Albino guiena pig at 10 mg/kg, ip; type: ADME, organism-based, Cavia porcellus; parameters: time < 24 hr, dose 10 mg/kg, route intraperitoneal; conditions: guinea pig
Staphylococcus aureus [3] = test: Antibacterial activity against methicillin-resistant Staphylococcus aureus ATCC 43300 during logarithmic growth phase by macrodilution method; type: functional
[4] = Half life in cage fluid of Albino guiena pig at 10 mg/kg, ip; type: ADME, organism-based, Cavia porcellus; parameters: dose 10 mg/kg, route intraperitoneal; conditions: guinea pig, in vivo
Staphylococcus aureus [5] = test: Antibacterial activity against methicillin-resistant Staphylococcus aureus ATCC 43300 during stationary growth phase by macrodilution method; type: functional
[6] = Cmax in cage fluid of Albino guiena pig at 10 mg/kg, ip after 12 hrs; type: ADME, organism-based, Cavia porcellus, Interstitial fluid; parameters: dose 10 mg/kg, route intraperitoneal; conditions: guinea pig
[7] = Tmax in cage fluid of Albino guiena pig at 10 mg/kg, ip; type: ADME, organism-based, Cavia porcellus; parameters: dose 10 mg/kg, route intraperitoneal; conditions: guinea pig
[8] = Cmin in cage fluid of Albino guiena pig at 10 mg/kg, ip after 12 hrs; type: ADME, organism-based, Cavia porcellus; parameters: dose 10 mg/kg, route intraperitoneal; conditions: guinea pig, read-out: Cmin

Which MIC (Staphylococcus aureus [1]) does the source give for `C[C@H]1COc2c(N3CCN(C)CC3)c(F)cc3c(=O)c(C(=O)O)cn1c23.C[C@H]1COc2c(N3CCN(C)CC3)c(F)cc3c(=O)c(C(=O)O)cn1c23.O` [LEVOFLOXACIN] here?
Its MIC is 0.16 µg/mL.

What about the AUC(0-t) at 24 h [2] of the same compound?
The AUC(0-t) at 24 h was 6100 ng·h/mL.

And the MBC (Staphylococcus aureus [3])?
Its MBC is 0.63 µg/mL.

What about the t1/2 [4] of the same compound?
Its t1/2 is 4.2 h.

What about the MBC (Staphylococcus aureus [5]) of the same compound?
Its MBC is greater than 20 µg/mL.

And the Cmax [6]?
The Cmax was 1500 ng/mL.

And the Tmax [7]?
The Tmax was 2.5 h.

What about the concentration at 12 h [8] of the same compound?
Its concentration at 12 h is 300 ng/mL.
